ChEMBL document CHEMBL1250467, “Design, synthesis, and anticonvulsant activity of new N-Mannich bases derived from spirosuccinimides and spirohydantoins” (Bioorg Med Chem, 2010)
The source made the active and inactive calls. The calls are words filed in the database; no cut-off is given here.

How the values were obtained:
Rattus norvegicus [1] = experiment: Anticonvulsant activity in Sprague-Dawley rat assessed as protection against maximal electroshock-induced seizures at 30 mg/kg po after 0.25 hrs; format: functional
How it was run: (§1)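 Male Sprague–Dawley rats, four per group, given 30 mg/kg orally as a 0.5% methylcellulose/water suspension. MES protection scored at 0.25, 0.5, 1, 2 and 4 h after dosing, motor impairment checked in parallel; data are the number of the four rats protected.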

Mus musculus [2] = experiment: Neurotoxicity in CF1 albino mouse at 300 mg/kg, ip after 4 hrs by rotarod test; format: toxicity, organism-based; parameters: dose 300 mg/kg, route intraperitoneal; conditions: in vivo
How it was run: (§2)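 Male CF-1 mice; compounds suspended in 0.5% methylcellulose/water and injected ip at 30, 100 and 300 mg/kg. MES, scPTZ (pentylenetetrazole 85 mg/kg sc at the test time) and rotarod neurotoxicity were scored at 0.5 and 4 h. Value is the lowest dose active or toxic in half or more of the animals; signs such as ataxia or tremor were recorded.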

Rattus norvegicus [3] = species on record: Rattus norvegicus; experiment: Protection index, ratio of TD50 for Sprague-Dawley rat by rotarod test to ED50 for Sprague-Dawley rat by maximal electroshock test; format: functional
How it was run: (§3)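 Male Sprague–Dawley rats dosed orally (0.5% methylcellulose/water suspension), groups of eight, tested at the previously estimated time of peak effect. Doses varied until at least three points lay in the 10–90% range of protection (MES, scPTZ) or minimal rotarod neurotoxicity. ED50/TD50 with 95% confidence intervals came from regression; PI = TD50/ED50.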

Rattus norvegicus [4] = experiment: Anticonvulsant activity in Sprague-Dawley rat assessed as protection against maximal electroshock-induced seizures at 30 mg/kg po after 2 hrs; format: functional; how it was run: as §1
[5] = Neurotoxicity in po dosed Sprague-Dawley rat by rotarod test; format: toxicity, organism-based; conditions: in vivo; how it was run: as §3
Mus musculus [6] = experiment: Anticonvulsant activity in ip dosed CF1 albino mouse assessed as dose required to protect against subcutaneous pentylenetetrazole-induced seizures after 0.5 hrs; format: functional; how it was run: as §2
Rattus norvegicus [7] = experiment: Anticonvulsant activity in Sprague-Dawley rat assessed as protection against maximal electroshock-induced seizures at 30 mg/kg po after 1 hr; format: functional; how it was run: as §1
Mus musculus [8] = experiment: Anticonvulsant activity in ip dosed CF1 albino mouse assessed as dose required to protect against subcutaneous pentylenetetrazole-induced seizures after 4 hrs; format: functional; how it was run: as §2
Rattus norvegicus [9] = experiment: Anticonvulsant activity in po dosed Sprague-Dawley rat assessed as protection against maximal electroshock-induced seizures; format: functional; how it was run: as §3
Rattus norvegicus [10] = experiment: Anticonvulsant activity in po dosed Sprague-Dawley rat assessed as protection against subcutaneous pentylenetetrazole-induced seizures; format: functional; how it was run: as §3
Mus musculus [11] = experiment: Neurotoxicity in CF1 albino mouse assessed as unable to grasp rotarod at 100 mg/kg, ip after 4 hrs by rotarod test; format: toxicity, organism-based; parameters: dose 100 mg/kg, route intraperitoneal; conditions: in vivo; how it was run: as §2
Mus musculus [12] = experiment: Anticonvulsant activity in ip dosed CF1 albino mouse assessed as dose required to protect against maximal electroshock-induced seizures after 4 hrs; format: functional; how it was run: as §2
Mus musculus [13] = experiment: Anticonvulsant activity in ip dosed CF1 albino mouse assessed as dose required to protect against maximal electroshock-induced seizures after 0.5 hrs; format: functional; how it was run: as §2
Rattus norvegicus [14] = experiment: Anticonvulsant activity in Sprague-Dawley rat assessed as protection against maximal electroshock-induced seizures at 30 mg/kg po after 4 hrs; format: functional; how it was run: as §1
Rattus norvegicus [15] = experiment: Anticonvulsant activity in po dosed Sprague-Dawley rat assessed as time required to peak protection against seizures; format: functional
Rattus norvegicus [16] = experiment: Anticonvulsant activity in Sprague-Dawley rat assessed as protection against maximal electroshock-induced seizures at 30 mg/kg po after 0.5 hrs; format: functional; how it was run: as §1
Mus musculus [17] = experiment: Neurotoxicity in CF1 albino mouse assessed as unable to grasp rotarod at 300 mg/kg, ip after 4 hrs by rotarod test; format: toxicity, organism-based; parameters: dose 300 mg/kg, route intraperitoneal; conditions: in vivo; how it was run: as §2
Rattus norvegicus [18] = experiment: Anticonvulsant activity in Sprague-Dawley rat assessed as protection against subcutaneous pentylenetetrazole-induced seizures at 50 mg/kg po after 1 hr; format: functional
How it was run: (§4)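 Oral fixed dose of 50 mg/kg in male Sprague–Dawley rats (0.5% methylcellulose/water suspension), four rats per group. Pentylenetetrazole 70 mg/kg given sc at each test time (0.25, 0.5, 1, 2, 4 h); protection from clonic seizures counted per four rats, with motor impairment studied in parallel.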

Rattus norvegicus [19] = experiment: Anticonvulsant activity in Sprague-Dawley rat assessed as protection against subcutaneous pentylenetetrazole-induced seizures at 50 mg/kg po after 4 hrs; format: functional; how it was run: as §4
Rattus norvegicus [20] = experiment: Anticonvulsant activity in Sprague-Dawley rat assessed as protection against subcutaneous pentylenetetrazole-induced seizures at 50 mg/kg po after 0.25 hrs; format: functional, organism-based; parameters: dose 50 mg/kg; how it was run: as §4
Rattus norvegicus [21] = experiment: Anticonvulsant activity in Sprague-Dawley rat assessed as protection against subcutaneous pentylenetetrazole-induced seizures at 50 mg/kg po after 2 hrs; format: functional; how it was run: as §4
Rattus norvegicus [22] = experiment: Anticonvulsant activity in Sprague-Dawley rat assessed as protection against subcutaneous pentylenetetrazole-induced seizures at 50 mg/kg po after 0.5 hrs; format: functional; how it was run: as §4
Mus musculus [23] = experiment: Anticonvulsant activity in CF1 albino mouse assessed as protection against subcutaneous pentylenetetrazole-induced seizures at 300 mg/kg, ip after 4 hrs; format: functional, organism-based; parameters: dose 300 mg/kg; how it was run: as §2
Mus musculus [24] = experiment: Neurotoxicity in ip dosed CF1 albino mouse assessed as dose required to cause toxicity after 4 hrs by rotarod test; format: organism-based; conditions: in vivo; how it was run: as §2
Rattus norvegicus [25] = experiment: Toxicity in Sprague-Dawley rat assessed as change in body weight at 600 mg/kg, ip measured after 24 hrs of clonus of one of the fore limbs seizure stage in non-protected rat; format: organism-based; parameters: dose 600 mg/kg, route intraperitoneal; conditions: in vivo
How it was run: (§5)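 Male Sprague–Dawley rats (150–180 g) received compound ip at 600 mg/kg, then a challenge dose of pilocarpine. Seizure severity graded on the Racine scale; rats were scored as protected or not, and body weight change was taken 24 h after the first stage III seizure.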

Mus musculus [26] = experiment: Neurotoxicity in CF1 albino mouse assessed as myoclonic jerks at 100 mg/kg, ip after 4 hrs by rotarod test; format: toxicity, organism-based; parameters: dose 100 mg/kg, route intraperitoneal; conditions: in vivo; how it was run: as §2
Mus musculus [27] = experiment: Neurotoxicity in ip dosed CF1 albino mouse assessed as dose required to cause toxicity after 0.5 hrs by rotarod test; format: organism-based; conditions: in vivo; how it was run: as §2
Rattus norvegicus [28] = experiment: Anticonvulsant activity in Sprague-Dawley rat assessed as protection against pilocarpine-induced status epilepticus at 600 mg/kg, ip; format: functional, organism-based; parameters: dose 600 mg/kg; how it was run: as §5
Rattus norvegicus [29] = experiment: Anticonvulsant activity in Sprague-Dawley rat assessed as protection against pilocarpine-induced status epilepticus at 600 mg/kg, ip measured after clonus of one of the fore limbs seizure stage; format: functional, organism-based; parameters: dose 600 mg/kg; how it was run: as §5
Rattus norvegicus [30] = experiment: Toxicity in Sprague-Dawley rat assessed as change in body weight at 600 mg/kg, ip measured after 24 hrs of clonus of one of the fore limbs seizure stage in protected rat; format: organism-based; parameters: dose 600 mg/kg, route intraperitoneal; conditions: in vivo; how it was run: as §5
Mus musculus [31] = experiment: Anticonvulsant activity in CF1 albino mouse assessed as protection against maximal electroshock-induced seizures at 300 mg/kg, ip after 4 hrs; format: functional, organism-based; parameters: dose 300 mg/kg; how it was run: as §2

SMILES | Activity (Rattus norvegicus [1]) | Activity (Mus musculus [2]) | Activity (Rattus norvegicus [4]) [%] | TD50 [5] [mg/kg] | Activity (Mus musculus [6]) [mg/kg] | Activity (Rattus norvegicus [7]) | ED50 (Rattus norvegicus [9]) [mg/kg] | ED50 (Rattus norvegicus [10]) [mg/kg] | Activity (Mus musculus [12]) [mg/kg] | Activity (Mus musculus [13]) [mg/kg] | Activity (Rattus norvegicus [14]) [%] | Time (Rattus norvegicus [15]) [h] | Activity (Rattus norvegicus [16]) | Activity (Rattus norvegicus [18]) | Activity (Rattus norvegicus [19]) [%] | Activity (Rattus norvegicus [20]) | Activity (Rattus norvegicus [21]) [%] | Activity (Rattus norvegicus [22]) | Activity (Mus musculus [23]) | further results
O=C1NC2(CCc3ccccc3C2)C(=O)N1CN1CCN(CCO)CC1 (stereo unspecified) | inactive | Non-toxic | 100 | > 300 | 100 | 50% | 14.9 | > 250 | 300 | 100 | 100 | 4 | 25% |  |  |  |  |  |  | PI (Rattus norvegicus [3]): >20.09; Activity (Mus musculus [8]): 300 mg/kg; Activity (Mus musculus [11]): Non-toxic
O=C1CC2(CCc3ccccc3C2)C(=O)N1CN1CCOCC1 (stereo unspecified) | 50% | Non-toxic | 25 | > 500 | 100 | 25% | > 160 | > 150 | 300 | 100 | 50 | 0.5 | 25% | 25% | 25 | inactive | 25 | 25% | inactive | Activity (Mus musculus [17]): Non-toxic
O=C1CC2(CCc3ccccc3C2)C(=O)N1CN1CCN(c2ccc(F)cc2)CC1 (stereo unspecified) | inactive |  | 25 |  |  | inactive |  |  |  | 100 | 25 |  | inactive | inactive | 25 | inactive | 25 | inactive | inactive | Activity (Mus musculus [24]): 300 mg/kg; Activity (Rattus norvegicus [25]): 20 g; Activity (Mus musculus [26]): Toxic; Activity (Mus musculus [27]): 300 mg/kg; Activity (Rattus norvegicus [28]): inactive; Activity (Rattus norvegicus [29]): inactive; Activity (Rattus norvegicus [30]): Non-toxic; Activity (Mus musculus [31]): inactive
